Assay outcomes (PubChem BioAssay)
RGS4 block: human RGS4 inhibition; HEK293 M3R/RGS4 inducible, Fluo-4 calcium flux; stronger effect = higher value; triggered by carbachol at its EC20; B-score at 10 µM; 310,000 compounds, 0.45% hits; AID 463165;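 active = B-score, a plate-corrected calcium signal, over three deviations above library mean, with baseline fluorescence within five deviations of library mean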;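 note: RGS4 expression induced by doxycycline in cells with stable M3 receptor; B-score is computed from the integrated fluorescence ratio over baseline after carbachol; higher B-score means a larger calcium signal and so more RGS4 inhibition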
Target sequence (P49798 whole entry, looked up): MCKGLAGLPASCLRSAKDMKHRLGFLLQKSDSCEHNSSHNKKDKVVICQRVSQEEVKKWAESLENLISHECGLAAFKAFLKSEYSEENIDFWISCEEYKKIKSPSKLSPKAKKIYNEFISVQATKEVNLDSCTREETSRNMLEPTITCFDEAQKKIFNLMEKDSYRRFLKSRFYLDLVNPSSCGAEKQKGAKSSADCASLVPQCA
RGS4 pot: RGS4 potentiation or activation | 310,000 compounds, 0.92% hits | B-score at 10 µM | HEK293 M3R/inducible RGS4, carbachol calcium flux Fluo4; stronger effect = lower value;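 active = B-score of the integrated calcium signal more than 4 SD below the library mean, with starting fluorescence not abnormally high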;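 note: negative B-score means reduced calcium response which marks RGS4 activation or potentiation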
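System: HEK293 FlpIn-TREx cells, stable M3R, doxycycline-inducible RGS4. Timing: overnight RGS4 induction, 30 min dye load 37 °C, 20 min compound RT. Also added: carbachol, ECmax concentration. Measured by: Fluo4 fluorescence kinetic imaging of calcium. Evaluation: integrated calcium ratio converted to B score.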
MrgX1 antag: human MrgX1 receptor antagonism, primary screen. AID 588676. 310,000 compounds, 1.3% hits. Q96LB2. MRGX1-HEK293 calcium flux, Fluo-4, BAM8-22 antagonism; stronger effect = lower value. B-score at 10 µM;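 active = calcium-response B-score plate-corrected more than 3 library SD below zero, starting fluorescence within 5 deviations, no agonist response on first addition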;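 note: peak minus trough fluorescence over baseline after final BAM8-22 challenge near maximal dose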
Target sequence (Q96LB2 whole entry, looked up): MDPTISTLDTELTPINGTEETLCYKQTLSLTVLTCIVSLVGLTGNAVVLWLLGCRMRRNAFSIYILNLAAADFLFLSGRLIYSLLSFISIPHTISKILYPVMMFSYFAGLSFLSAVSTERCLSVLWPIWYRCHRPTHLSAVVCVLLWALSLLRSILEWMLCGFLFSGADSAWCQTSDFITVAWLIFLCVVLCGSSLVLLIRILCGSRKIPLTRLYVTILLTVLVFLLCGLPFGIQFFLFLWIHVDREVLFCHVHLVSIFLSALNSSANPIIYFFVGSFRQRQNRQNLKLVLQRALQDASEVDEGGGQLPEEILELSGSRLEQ
MrgX1 PAM: allosterically activates human MrgX1 receptor signaling. B-score at 10 µM. MrgX1-HEK293, Fluo-4 calcium flux, FDSS; stronger effect = higher value. 310,000 compounds, 0.63% hits;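 active = plate-corrected calcium response at least 3 library SD above typical, normal starting fluorescence, not activating the receptor alone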;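 note: compound read alongside a low EC10 to EC30 dose of BAM8-22 agonist; peak minus trough fluorescence over baseline measured at the second addition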
MrgX1 agonist: agonists of human MrgX1 receptor; Q96LB2; MrgX1-HEK293 cells, Fluo-4 calcium fluorescence, agonist mode; stronger effect = higher value; B-score at 10 µM; 310,000 compounds, 0.44% hits;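 active = calcium response B-score plate-corrected fluorescence ratio at least 3 library SD, with starting fluorescence B-score inside 5 SD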
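Test system: HEK293 cells stably expressing human MrgX1 receptor; amount: 15,000 cells per well; doses: compound delivered in addition one of three; times: overnight plating before 1 h dye loading; detection: Fluo-4 NW calcium-flux fluorescence, kinetic read; read-out basis: B-scored fluorescence response ratio; controls: positive and negative controls per plate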
MrgX1 antag conf: human MrgX1 receptor antagonism, re-confirmation screen. remaining BAM8-22 calcium response % of control (stronger effect = lower value), % at 10 µM. MrgX1-HEK293, BAM8-22 calcium flux, Fluo-4; stronger effect = lower value. 2,300 compounds, 19% hits. shares compounds with MrgX1 antag;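 active = remaining agonist calcium response no higher than 100% minus 3 SD of agonist-only control wells, with starting fluorescence near control levels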;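 note: agonist BAM8-22 given at a near maximal EC90 to ECmax level; peak minus minimum fluorescence divided by baseline after agonist addition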
HEK293 Ca flux: activity in parental HEK293 cells lacking MrgX1 | shares compounds with MrgX1 antag | Fluo-4 calcium fluorescence, FDSS | fluorescence ratio F(max-min)/F0 at 10 µM | 4,000 compounds, 2% hits | AID 624111;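 active = duplicate-averaged calcium fluorescence ratio at least three times the standard deviation of buffer wells, a nonspecific response in parental cells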
HEK293 Ca counter: activity in parental HEK293 cells without MrgX1 | fluorescence ratio F(max-min)/F0 at 10 µM | shares compounds with MrgX1 antag | parental HEK293 calcium flux, Fluo-4 fluorescence ratio; stronger effect = higher value | 4,000 compounds, 0.4% hits;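 active = calcium fluorescence ratio, averaged over duplicates, at least 3 SD of the buffer-well ratio, meaning a nonspecific response in receptor-free cells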;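 note: untransfected parental HEK293 lacking MrgX1 used as counterscreen for MrgX1 allosteric activators; fluorescence change taken during the second addition on a kinetic imager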
HEK293 Ca cntr2: activity in parental HEK293 cells lacking MrgX1 receptor | shares compounds with MrgX1 antag | Fluo-4 calcium fluorescence (FDSS); stronger effect = higher value | fluorescence ratio F(max-min)/F0 at 10 µM | 4,000 compounds, 8.7% hits;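 active = calcium fluorescence ratio at least three times the spread of buffer wells, meaning a non-specific response in parental cells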
* = called active by the depositor; i = inactive; / = no result shown. Only some compounds are listed: those with a hit (about 3.5% of all), similar ones and a draw of the others.

SMILES | RGS4 block | RGS4 pot | MrgX1 antag | MrgX1 PAM | MrgX1 agonist | MrgX1 antag conf | HEK293 Ca flux | HEK293 Ca counter | HEK293 Ca cntr2
CN=c1nc(-c2ccccc2)n(-c2ccccc2)s1 | / | / | -4.89* | i | i | i | i | i | i
COc1ccc(C2CC(C(F)(F)F)n3nc(C(=O)O)c(Cl)c3N2)cc1OC (stereo unspecified) | i | i | -4.54* | i | i | i | i | i | i
Cc1cc(NC(=O)CSc2nc(-c3ccccc3Cl)nc3c2c(=O)n(C)c(=O)n3C)no1 | i | i | i | i | i | / | / | / | /
COc1cccc(C(=O)Nc2cccc(-c3nnc(-c4ccco4)o3)c2)c1 | i | i | -5.51* | i | i | 59.6%* | i | i | i
COc1cc(OC)c(/C=N/n2c(C)nnc2C)c(OC)c1 | i | i | -4.78* | i | i | i | i | i | i
Oc1ccccc1-c1cc(C(F)(F)C(F)F)[nH]n1 | i | i | i | i | i | / | / | / | /
CC(C)NC(=O)CCCN1C(=O)c2ccccc2Sc2ncccc21 | i | i | i | i | i | / | / | / | /
CNC(=O)C1CC(=O)N(CCc2ccc(C)cc2)C1 (stereo unspecified) | i | i | i | i | i | / | / | / | /
O=C(Nc1ccc2c(c1)OCO2)N1CCN(c2ccc(F)cc2)CC1 | i | i | -4.7* | i | i | 83.3%* | i | i | i
CCn1cc(CN2CCN(CCc3ccccc3)C(CCO)C2)c(C)n1 (stereo unspecified) | i | i | i | i | i | / | / | / | /
COc1cccc(CN(C)C(=O)[C@@H](NC(=O)c2ccc(C)cc2)C(C)C)c1 | i | i | i | i | i | / | / | / | /
COc1cc(C(=O)NCC(=O)N2CCN(S(=O)(=O)c3cc(C)ccc3C)CC2)cc(OC)c1OC | i | i | i | i | i | / | / | / | /
Clc1ccc(C(c2ccccc2)N2CCNCC2)cc1 (stereo unspecified) | i | i | -6.27* | i | i | i | i | i | i
CC12CCCC[C@@H]1CCC1C2CCC2(C)C1CC[C@@]2(O)CNCCO (stereo partly specified) | i | i | -7.77* | i | i | i | i | i | i
C[C@@H](C(O)c1ccccc1)N(C)C(=O)CCc1ccccc1 (stereo partly specified) | i | i | i | i | i | / | / | / | /
CCNC(=O)C1CC(=O)N(CCCc2ccccc2)C(=Nc2ccccc2)S1 (stereo unspecified) | i | i | i | i | i | / | / | / | /
CCCN1C(=O)C(NC(C)=O)c2ccccc21 (stereo unspecified) | i | i | i | i | i | / | / | / | /
CCOC(=O)N1CCN(C(=O)CN(Cc2ccc(Cl)cc2)S(C)(=O)=O)CC1 | i | i | -6.23* | i | i | i | i | i | i
CCOc1ccc(NC(=O)Nc2nc(SCC)ns2)cc1 | i | i | -6.31* | i | i | 78.2%* | i | i | i
Cc1ccc(NS(=O)(=O)c2ccc(C(=O)NCc3ccncc3)cc2)cc1 | i | i | -4.62* | i | i | 78.6%* | i | i | i
CC(Oc1ccc(C(C)(C)C)cc1)C(=O)NC1CC(C)(C)NC(C)(C)C1 (stereo unspecified) | i | i | i | i | i | / | / | / | /
Cc1c(NC(=O)C(C)OC(=O)CCOc2ccccc2)c(=O)n(-c2ccccc2)n1C (stereo unspecified) | i | i | i | i | i | / | / | / | /
O=C(c1cn(CC(=O)N2CCCCC2)c2ccccc12)C1CC1 | i | i | -4.97* | i | i | i | i | i | i
COC(=O)c1cc(S(=O)(=O)N2CCOCC2)c(Cl)cc1N1CCOCC1 | i | i | i | i | i | / | / | / | /
CCOC(=O)c1ccc2c(c1)nc(COc1ccc3ccccc3c1)n2CC | i | -7.28* | -5.18* | i | i | i | i | i | i
SMILES | RGS4 block | RGS4 pot | MrgX1 antag | MrgX1 PAM | MrgX1 agonist | MrgX1 antag conf | HEK293 Ca flux | HEK293 Ca counter | HEK293 Ca cntr2
CCOC(=O)c1cc2c(ccc3nc(C)c(C)c32)[nH]c1C | i | i | i | i | i | / | / | / | /
COc1ccc(C(=O)N2CCCCCC2)cc1S(=O)(=O)N1CCOCC1 | i | i | i | i | i | / | / | / | /
CCOC(=O)CC1C(=O)NCCN1Cc1cccc(C(F)(F)F)c1 (stereo unspecified) | i | i | -4.67* | i | i | i | i | i | i
Nc1ccc(S(=O)(=O)N2CCC(Cc3ccccc3)CC2)cc1 | i | i | i | i | i | / | / | / | /
CCC(=O)Nc1nnc(S(=O)(=O)N2c3ccccc3CC2C)s1 (stereo unspecified) | i | i | i | i | i | / | / | / | /
Cc1ccc(C(=O)NC(=S)Nc2ccccc2N2CCCC2)cc1[N+](=O)[O-] | i | i | -23.2* | i | i | i | i | i | i
CC(=O)Nc1ccc(S(=O)(=O)Nc2nc3ccccc3nc2Nc2ccc(N)cc2)cc1 | i | i | -6.23* | i | i | 74.6%* | i | i | i
COc1ccc(-c2nc(N3CCC(C)CC3)[nH]c(=O)c2C#N)cc1 | i | i | -5.63* | i | i | i | i | i | i
CCN(C(=O)Cn1cc(C(=O)C(=O)N2CCOCC2)c2ccccc21)c1ccccc1 | i | i | i | i | i | / | / | / | /
COc1ccc(NC(=O)CSc2nc(=O)n(CCN(C)C)c3c2CCCC3)cc1OC | i | i | -5.62* | i | i | i | i | i | i
O=C(Nc1ccc(Oc2cccnc2)cc1)C1CCN(Cc2cc(Cl)ccc2O)CC1 | i | i | i | i | i | / | / | / | /
CN1CCN(C(=S)Nc2cccc(Cl)c2)CC1 | i | i | -4.91* | i | i | i | i | i | i
Cc1nc2ccc(NC(=O)CSc3nnc(C)s3)cc2[nH]1 | i | i | i | i | i | / | / | / | /
CC(C)(C)c1ccc(Oc2ccc(NC(=O)C3CC=CCC3C(=O)O)cc2)cc1 (stereo unspecified) | i | i | -9.01* | i | i | i | i | i | i
CC1=NN(c2ccccc2)C(=O)/C1=C/c1cccc(C)c1 | i | i | i | i | i | / | / | / | /
O=C(N/N=C/c1cc2cc3c(cc2nc1Cl)OCCO3)c1ccccc1O | i | i | i | i | i | / | / | / | /
